How the values were obtained:
[1] = biological target: T1, Cathepsin B (Homo sapiens, UniProt P07858); assay: Inhibition of recombinant human cathepsin B endopeptidase activity assessed as inhibitory constant for enzyme-inhibitor complex using Z-Arg-Arg-AMC as substrate in presence of pH 4.5 acetate buffer by fluorescence assay
Outline: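 Recombinant cathepsin B endopeptidase activity assayed with the small substrate Z-Arg-Arg-AMC at pH 4.5. Acidic conditions chosen to shift the enzyme toward the closed (exopeptidase) conformation. Ki reported.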

[2] = biological target: T1, Cathepsin B; assay: Inhibition of recombinant human cathepsin B endopeptidase activity assessed as inhibitory constant for enzyme-substrate-inhibitor complex using Z-Arg-Arg-AMC as substrate in presence of pH 6 phosphate buffer by fluorescence assay
[3] = biological target: T1, Cathepsin B; assay: Inhibition of recombinant human cathepsin B exopeptidase activity assessed as inhibitory constant for enzyme-substrate-inhibitor complex using Abz-Gly-Ile-Val-Arg-Ala-Lys(Dnp)-OH as substrate in presence of pH 5 acetate buffer by fluorescence assay
[4] = biological target: T1, Cathepsin B; assay: Inhibition of recombinant human cathepsin B exopeptidase activity assessed as inhibitory constant for enzyme-inhibitor complex using Abz-Gly-Ile-Val-Arg-Ala-Lys(Dnp)-OH as substrate in presence of pH 5 acetate buffer by fluorescence assay

Measured: Ki

O=C(O)c1ccc([N+](=O)[O-])c2cccnc12
Not Active: [1] | [2] | [3] | [4]

O=[N+]([O-])c1ccc(-c2ccccc2)c2ncccc12
Not Active: [1] | [2] | [3] | [4]

Cc1ccc(-c2ccc([N+](=O)[O-])c3cccnc23)cc1
Not Active: [1] | [2] | [3] | [4]

CN(CC#N)C(=O)c1cc([N+](=O)[O-])ccc1O
Not Active: [1] | [2] | [3] | [4]

N#CCN(Cc1ccccc1)Cc1cc([N+](=O)[O-])ccc1O
Not Active: [1] | [2] | [3] | [4]

COCCN(CC1CCN(Cc2nc3ccccc3o2)CC1)C(=O)c1cc([N+](=O)[O-])c2cccnc2c1O
Not Active: [1] | [2] | [3] | [4]

CC(=O)c1ccc(-c2ccc(-c3ccc([N+](=O)[O-])c4cccnc34)s2)cc1
Not Active: [1] | [2] | [3] | [4]

O=[N+]([O-])c1ccc(O)c(CN2CCCCC2)c1
Not Active: [1] | [2] | [3] | [4]

CC1CCN(Cc2cc([N+](=O)[O-])ccc2O)CC1
Not Active: [1] | [2] | [3] | [4]

Cc1cccc(-c2ccc([N+](=O)[O-])c3cccnc23)c1
Not Active: [1] | [2] | [3] | [4]

N#CC1(NCc2cc([N+](=O)[O-])ccc2O)CC1
Not Active: [1] | [2] | [3] | [4]

CN(CC#N)Cc1ccc2c([N+](=O)[O-])ccc(O)c2n1
Not Active: [1] | [2] | [3] | [4]

N#Cc1ccc(-c2ccc([N+](=O)[O-])c3cccnc23)cc1
Not Active: [1] | [2] | [3] | [4]

O=C(O)c1ccc2c([N+](=O)[O-])cc([N+](=O)[O-])c(O)c2n1
Not Active: [1] | [2] | [3] | [4]

O=[N+]([O-])c1cccc(-c2ccc([N+](=O)[O-])c3cccnc23)c1
Not Active: [1] | [2] | [3] | [4]

CC1CCN(C(=O)c2cc([N+](=O)[O-])ccc2O)CC1
Not Active: [1] | [2] | [3] | [4]

N#CCNCc1cc([N+](=O)[O-])ccc1O
Not Active: [1] | [2] | [3] | [4]

O=[N+]([O-])c1ccc(-c2ccc[nH]2)c2ncccc12
Not Active: [1] | [2] | [3] | [4]

O=[N+]([O-])c1ccc(Br)c2ncccc12
Not Active: [1] | [2] | [3] | [4]

O=[N+]([O-])c1ccc(-c2cc3ccccc3s2)c2ncccc12
Not Active: [1] | [2] | [3] | [4]

O=[N+]([O-])c1ccc(-c2c(-c3ccc([N+](=O)[O-])c4cccnc34)oc3ccccc23)cc1
Not Active: [1] | [2] | [3] | [4]

O=[N+]([O-])c1ccc(-c2ccco2)c2ncccc12
Not Active: [1] | [2] | [3] | [4]

CN(CC#N)Cc1cc([N+](=O)[O-])ccc1O
Not Active: [1] | [2] | [3] | [4]

O=[N+]([O-])c1ccc(-c2cc3ccccc3o2)c2ncccc12
Not Active: [1] | [2] | [3] | [4]

CC(=O)c1ccc(-c2c(-c3ccc([N+](=O)[O-])c4cccnc34)oc3ccccc23)cc1
Not Active: [1] | [2] | [3] | [4]

Cc1ccc([N+](=O)[O-])c2cccnc12
Not Active: [1] | [2] | [3] | [4]

O=C(NCC1CCN(Cc2nc3ccccc3s2)CC1)c1cc([N+](=O)[O-])c2cccnc2c1O
Not Active: [1] | [2] | [3] | [4]

O=C(NCC1CCN(C2Cc3ccccc3C2)CC1)c1cc([N+](=O)[O-])c2cccnc2c1O
Not Active: [1] | [2] | [3] | [4]

CC(=O)c1ccc(-c2ccc(-c3ccc([N+](=O)[O-])c4cccnc34)n2C)cc1
Not Active: [1] | [2] | [3] | [4]

Cc1ccc(-c2ccc([N+](=O)[O-])c3cccnc23)s1
Not Active: [1] | [2] | [3] | [4]

N#Cc1ccc([N+](=O)[O-])c2cccnc12
Not Active: [1] | [2] | [3] | [4]

O=[N+]([O-])c1ccc(-c2ccsc2)c2ncccc12
Not Active: [1] | [2] | [3] | [4]

Cc1ccc2c([N+](=O)[O-])cc([N+](=O)[O-])c(O)c2n1
Not Active: [1] | [2] | [3] | [4]

O=[N+]([O-])c1ccc(-c2ccoc2)c2ncccc12
Not Active: [1] | [2] | [3] | [4]

N#Cc1ccc(-c2ccc(-c3ccc([N+](=O)[O-])c4cccnc34)o2)cc1
Not Active: [1] | [2] | [3] | [4]

O=[N+]([O-])c1ccc(-c2occc2-c2ccc([N+](=O)[O-])c3cccnc23)cc1
Not Active: [1] | [2] | [3] | [4]

NC(=O)c1ccc([N+](=O)[O-])c2cccnc12
Not Active: [1] | [2] | [3] | [4]

O=C(c1cc([N+](=O)[O-])ccc1O)N1CCCCC1
Not Active: [1] | [2] | [3] | [4]

From ChEMBL document CHEMBL4219118, “Cathepsin B inhibitors: Further exploration of the nitroxoline core” (Bioorg Med Chem Lett, 2018)
